Measured values published in ChEMBL document CHEMBL1149097, “Orally active antimalarials: hydrolytically stable derivatives of 10-trifluoromethyl anhydrodihydroartemisinin” (J Med Chem, 2004).
≈ marks a conversion by molar mass, not a printed value.

Experiments:
Mus musculus [1] = assay: In vivo effective dose evaluated against Plasmodium berghei N by peroral administration in mice (Mus musculus); type: functional; conditions: po
Method in brief: (§1)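 P. berghei N infection in mice, with drug given subcutaneously or orally, per the Peters protocol. Parasitemia was read on day 4 and expressed as percent reduction at 10 mg/kg. ED50 and ED90 in mg/kg were derived from the same test.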

Mus musculus [2] = assay: In vivo effective dose was evaluated against Plasmodium berghei N by sub cutaneous administration in mice (Mus musculus); type: functional; method in brief: as §1
Mus musculus [3] = assay: In vivo effective dose was evaluated against Plasmodium berghei N by peroral administration in mice (Mus musculus); type: functional; conditions: po; method in brief: as §1
Mus musculus [4] = assay: In vivo effective dose evaluated against Plasmodium berghei N by subcutaneous administration in mice (Mus musculus); type: functional; conditions: sc; method in brief: as §1
Mus musculus [5] = assay: Compound was evaluated for percentage reduction of parasitaemia at day 4 at a concentration of 10 mg/kg by peroral administration; type: functional; conditions: route oral; method in brief: as §1
Mus musculus [6] = assay: Percentage reduction of parasitaemia at day 4 at a concentration of 10 mg/kg by subcutaneous administration; type: functional; method in brief: as §1
Mus musculus [7] = assay: In vivo antimalarial activity against Plasmodium berghei NK173 in mice (Mus musculus) by intraperitoneal route at a concentration of 35.5 uM/kg at day 11; type: functional
Method in brief: (§2)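 Female CD1 mice (18-20 g) were infected with P. berghei NK 173 at (1-5) × 10^6 parasitized red cells, following the Peters test. Groups held 5-10 mice. Drug was given intraperitoneally at 35.5 µmol·kg⁻¹. Survival was followed to 20 days postinfection.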

Mus musculus [8] = assay: In vivo antimalarial activity against Plasmodium berghei NK 173 in mice (Mus musculus) by intraperitoneal route at a concentration of 35.5 uM/kg at day 5; type: functional; method in brief: as §2
Plasmodium falciparum [9] = assay: In vitro inhibitory concentration against chloroquine-resistant Plasmodium falciparum W2; type: functional, organism-based
Method in brief: (§3)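 [3H]hypoxanthine uptake assay on chloroquine-resistant P. falciparum FcB1 (Colombia) and W2 (Indochina) in continuous human erythrocyte culture. Ring-stage synchronized parasites at 0.5% parasitemia and 1% final hematocrit received serially diluted drug, with methanol or DMSO at no more than 0.1% final. Plates ran 42 h at 37 °C in a candle jar, then freeze-thaw, harvest and scintillation counting. IC50 came from nonlinear regression of log dose-response, from at least three experiments.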

Mus musculus [10] = assay: In vivo antimalarial activity against Plasmodium berghei NK 173 in mice (Mus musculus) by intraperitoneal route at a concentration of 35.5 uM/kg at day 10; type: functional; method in brief: as §2
Mus musculus [11] = assay: In vivo antimalarial activity against Plasmodium berghei NK173 in mice (Mus musculus) by intraperitoneal route at a concentration of 35.5 uM/kg at day 4; type: functional; method in brief: as §2
Plasmodium falciparum [12] = assay: In vitro inhibitory concentration against chloroquine-resistant Plasmodium falciparum FcB1; type: functional, organism-based; method in brief: as §3
Mus musculus [13] = assay: In vivo effective dose was evaluated against Plasmodium berghei N by subcutaneous administration in mice (Mus musculus); type: functional; conditions: sc; method in brief: as §1
Mus musculus [14] = assay: In vivo antimalarial activity against Plasmodium berghei NK 173 in mice (Mus musculus) by intraperitoneal route at a concentration of 35.5 uM/kg at day 12; type: functional; method in brief: as §2
[15] = Plasma clearance following 10 mg/kg intravenous or 50 mg/kg oral dosing in rats; type: ADME, organism-based; conditions: rat, read-out: Activity
Method in brief: (§4)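 Male Sprague-Dawley rats (280-320 g) were cannulated the day before, then fasted with free access to water, n = 2 per route. The iv dose was nominally 10 mg/kg, about 3 mg/mL in 10% ethanol/15 mM citrate-buffered 0.1 M Captisol, pH 3, infused over 5 min. The oral dose was nominally 50 mg/kg, given by gavage as a suspension in 0.5% HPMC, 0.5% benzyl alcohol and 0.4% Tween 80 in 0.9% NaCl. Carotid blood was sampled over 8 h, and plasma was quantified by HPLC/MS.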

[16] = Volume of distribution following 10 mg/kg intravenous or 50 mg/kg oral dosing in rats was determined; type: ADME, organism-based; conditions: rat, in vivo; read-out: Activity; method in brief: as §4
[17] = Log D value between octanol and PBS at pH7.4; type: physicochemical; conditions: pH 7.4
[18] = Oral bioavailability in rat (dose 10 mg/kg i.v. and 50 mg/kg p.o.); type: ADME, organism-based; conditions: in vivo; method in brief: as §4
[19] = Partition coefficient between octanol and water (logP); type: physicochemical
[20] = pKa value was determined; type: physicochemical
[21] = Solubility in iv formulation was determined after incubation at 25 degree C
[22] = Solubility in oral formulation was determined after incubation at 25 degree C; type: physicochemical
[23] = Solubility in PBS AT pH 7.4 was determined after incubation at 25 degree C; type: physicochemical

CCNCC1=C(C(F)(F)F)O[C@@H]2O[C@]3(C)CCC4[C@H](C)CC[C@@H]1[C@]42OO3 (stereo partly drawn)
ED50 (Mus musculus [1]): < 10 mg/kg
ED50 (Mus musculus [2]): < 10 mg/kg
ED90 (Mus musculus [3]): < 10 mg/kg
ED90 (Mus musculus [4]): < 10 mg/kg
Reduction (Mus musculus [5]): 96%
Reduction (Mus musculus [6]): 98.1%
Parasitemia (Mus musculus [7]): 66%
Parasitemia (Mus musculus [8]): 5%
IC50 (Plasmodium falciparum [9]): 13.4 nM

C[C@@H]1CC[C@H]2C(CNCCN)=C(C(F)(F)F)O[C@@H]3O[C@]4(C)CCC1[C@]32OO4 (stereo partly drawn)
Parasitemia (Mus musculus [10]): 25%
Parasitemia (Mus musculus [11]): 0%
IC50 (Plasmodium falciparum [12]): 1.2 nM

C[C@@H]1CC[C@H]2C(CC(C(=O)O)C(=O)O)=C(C(F)(F)F)O[C@@H]3O[C@]4(C)CC[C@@H]1[C@]32OO4
IC50 (Plasmodium falciparum [9]): > 1000 nM

C[C@@H]1CC[C@H]2C(COCC(O)CO)=C(C(F)(F)F)O[C@@H]3OC4(C)CCC1[C@]32OO4 (single isomer, unassigned)
IC50 (Plasmodium falciparum [12]): 3.7 nM

C[C@@H]1CC[C@H]2C(CO)=C(C(F)(F)F)O[C@@H]3OC4(C)CCC1[C@]32OO4 (single isomer, unassigned)
Parasitemia (Mus musculus [11]): 40%
IC50 (Plasmodium falciparum [12]): 7.5 nM

C[C@@H]1CC[C@H]2C(CN3CCOCC3)=C(C(F)(F)F)O[C@@H]3OC4(C)CCC1[C@]32OO4 (single isomer, unassigned)
ED50 (Mus musculus [1]): < 10 mg/kg
ED50 (Mus musculus [13]): < 10 mg/kg
ED90 (Mus musculus [3]): < 10 mg/kg
ED90 (Mus musculus [4]): < 10 mg/kg
Reduction (Mus musculus [5]): 93.3%
Reduction (Mus musculus [6]): 98.1%
Parasitemia (Mus musculus [14]): 45%
Parasitemia (Mus musculus [11]): 18%
IC50 (Plasmodium falciparum [12]): 3.1 nM

COC(=O)C(C(=O)OC)C1=C(C(F)(F)F)O[C@@H]2OC3(C)CCC4[C@H](C)CC[C@@H]1[C@]42OO3 (single isomer, unassigned)
IC50 (Plasmodium falciparum [9]): > 1000 nM

CC1=C(C(F)(F)F)O[C@@H]2OC3(C)CC[C@H]4[C@H](C)CC[C@@H]1[C@@]24OO3 (single isomer, unassigned)
Parasitemia (Mus musculus [7]): 34%
Parasitemia (Mus musculus [11]): 0%
IC50 (Plasmodium falciparum [12]): 6 nM

C[C@@H]1CC[C@H]2C(CN3CCN(CCO)CC3)=C(C(F)(F)F)O[C@@H]3OC4(C)CC[C@@H]1[C@]32OO4 (single isomer, unassigned)
clearance [15]: 149 mL/min/kg
Vd [16]: 11.8 L/kg
logD [17]: 3.46
bioavailability [18]: 34.6%
logP [19]: 3.52
pKa [20]: 6.59
solubility [21]: > 3000 µg/mL
solubility [22]: 676 µg/mL (≈ 1460 µM)
solubility [23]: 234 µg/mL (≈ 507 µM)
ED50 (Mus musculus [1]): < 10 mg/kg
ED50 (Mus musculus [2]): < 10 mg/kg
ED90 (Mus musculus [3]): < 10 mg/kg
ED90 (Mus musculus [4]): < 10 mg/kg
Reduction (Mus musculus [5]): 100%
Reduction (Mus musculus [6]): 100%
Parasitemia (Mus musculus [7]): 37%
Parasitemia (Mus musculus [8]): 0.5%
IC50 (Plasmodium falciparum [9]): 15.2 nM

CCOCC1=C(C(F)(F)F)O[C@@H]2OC3(C)CC[C@H]4[C@H](C)CC[C@@H]1[C@@]24OO3 (single isomer, unassigned)
ED50 (Mus musculus [2]): < 10 mg/kg
ED90 (Mus musculus [4]): < 10 mg/kg
Reduction (Mus musculus [5]): 15.6%
Reduction (Mus musculus [6]): 100%
Parasitemia (Mus musculus [7]): 30%
Parasitemia (Mus musculus [11]): 0.4%
IC50 (Plasmodium falciparum [9]): 25 nM

C[C@@H]1CC[C@H]2C(COCCO)=C(C(F)(F)F)O[C@@H]3OC4(C)CC[C@@H]1[C@]32OO4 (single isomer, unassigned)
Parasitemia (Mus musculus [11]): 2%
IC50 (Plasmodium falciparum [12]): 2.4 nM

CC(=O)OCC1=C(C(F)(F)F)O[C@@H]2OC3(C)CC[C@H]4[C@H](C)CC[C@@H]1[C@@]24OO3 (single isomer, unassigned)
IC50 (Plasmodium falciparum [12]): 1.7 nM

C=CCOCC1=C(C(F)(F)F)O[C@@H]2OC3(C)CC[C@H]4[C@H](C)CC[C@@H]1[C@@]24OO3 (single isomer, unassigned)
IC50 (Plasmodium falciparum [12]): 6 nM

COCCOCC1=C(C(F)(F)F)O[C@@H]2OC3(C)CC[C@H]4[C@H](C)CC[C@@H]1[C@@]24OO3 (single isomer, unassigned)
Parasitemia (Mus musculus [11]): 6%
IC50 (Plasmodium falciparum [12]): 2.7 nM

C[C@@H]1CC[C@H]2C(COCc3ccccc3)=C(C(F)(F)F)O[C@@H]3OC4(C)CC[C@@H]1[C@]32OO4 (single isomer, unassigned)
IC50 (Plasmodium falciparum [9]): 20 nM

Cc1ccc(S(=O)(=O)NCC2=C(C(F)(F)F)O[C@@H]3OC4(C)CC[C@H]5[C@H](C)CC[C@@H]2[C@@]35OO4)cc1 (single isomer, unassigned)
IC50 (Plasmodium falciparum [12]): 19.1 nM

C[C@@H]1CC[C@H]2C(CNS(C)(=O)=O)=C(C(F)(F)F)O[C@@H]3OC4(C)CC[C@@H]1[C@]32OO4 (single isomer, unassigned)
IC50 (Plasmodium falciparum [12]): 20 nM

C[C@@H]1CC[C@H]2C(CN)=C(C(F)(F)F)O[C@@H]3OC4(C)CC[C@@H]1[C@]32OO4 (single isomer, unassigned)
Parasitemia (Mus musculus [11]): 0.7%
IC50 (Plasmodium falciparum [12]): 4.4 nM

CNCC1=C(C(F)(F)F)O[C@@H]2OC3(C)CC[C@H]4[C@H](C)CC[C@@H]1[C@@]24OO3 (single isomer, unassigned)
IC50 (Plasmodium falciparum [12]): 9.2 nM

C[C@@H]1CC[C@H]2C(CN=[N+]=[N-])=C(C(F)(F)F)O[C@@H]3OC4(C)CC[C@@H]1[C@]32OO4 (single isomer, unassigned)
IC50 (Plasmodium falciparum [12]): 10 nM

CC1=CO[C@@H]2OC3(C)CC[C@H]4[C@H](C)CC[C@@H]1[C@@]24OO3 (single isomer, unassigned) [ANHYDRODIHYDROARTEMISININ]
Parasitemia (Mus musculus [11]): 18%
IC50 (Plasmodium falciparum [12]): 20 nM

CO[C@H]1O[C@@H]2O[C@@]3(C)CC[C@H]4[C@H](C)CC[C@@H]([C@H]1C)[C@@]24OO3 [ARTEMETHER]
clearance [15]: 114 mL/min/kg
Vd [16]: 8.4 L/kg
bioavailability [18]: 1.4%
solubility [21]: 4700 µg/mL (≈ 15800 µM)
solubility [22]: 256 µg/mL (≈ 858 µM)
solubility [23]: 63.4 µg/mL (≈ 212 µM)
Parasitemia (Mus musculus [7]): 32%
Parasitemia (Mus musculus [11]): 0%
IC50 (Plasmodium falciparum [12]): 3.5 nM

C[C@H]1[C@H](OC(=O)CCC(=O)O)O[C@@H]2O[C@@]3(C)CC[C@H]4[C@H](C)CC[C@@H]1[C@@]24OO3 [ARTESUNATE]
ED50 (Mus musculus [1]): 5.4 mg/kg
ED50 (Mus musculus [2]): 2.8 mg/kg
ED90 (Mus musculus [3]): 15.3 mg/kg
ED90 (Mus musculus [4]): 10.5 mg/kg
Reduction (Mus musculus [6]): 90%
